Source: ChEMBL document CHEMBL1155932, “False positives in a reporter gene assay: identification and synthesis of substituted N-pyridin-2-ylbenzamides as competitive inhibitors of firefly luciferase” (J Med Chem, 2008)

B1: Luciferin 4-monooxygenase (Luciola lateralis), Q01158 (protein)
chain: MENMENDENIVYGPEPFYPIEEGSAGAQLRKYMDRYAKLGAIAFTNALTGVDYTYAEYLEKSCCLGEALKNYGLVVDGRIALCSENCEEFFIPVLAGLFIGVGVAPTNEIYTLRELVHSLGISKPTIVFSSKKGLDKVITVQKTVTAIKTIVILDSKVDYRGYQSMDNFIKKNTPQGFKGSSFKTVEVNRKEQVALIMNSSGSTGLPKGVQLTHENAVTRFSHARDPIYGNQVSPGTAILTVVPFHHGFGMFTTLGYLTCGFRIVMLTKFDEETFLKTLQDYKCSSVILVPTLFAILNRSELLDKYDLSNLVEIASGGAPLSKEIGEAVARRFNLPGVRQGYGLTETTSAIIITPEGDDKPGASGKVVPLFKAKVIDLDTKKTLGPNRRGEVCVKGPMLMKGYVDNPEATREIIDEEGWLHTGDIGYYDEEKHFFIVDRLKSLIKYKGYQVPPAELESVLLQHPNIFDAGVAGVPDPIAGELPGAVVVLEKGKSMTEKEVMDYVASQVSNAKRLRGGVRFVDEVPKGLTGKIDGKAIREILKKPVAKM

Assays:
[1] = target: T1, Luciferin 4-monooxygenase (Luciola lateralis) (UniProt Q01158); experiment: Inhibition of firefly luciferase activity at 10 uM; conditions: Aquatica lateralis
T1 sequence (whole entry): B1 chain
Summary of the method: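 Single 10 µM inhibitor concentration against 32 pM firefly luciferase with 50 µM D-luciferin and 90 µM ATP, pH 7.8 glycine-Tris buffers containing MgSO4 and EDTA. 30 min incubation in the dark at room temperature, then luminescence read. Percent inhibition from n = 2 experiments in duplicate.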

[2] = target: T2, Luciferin 4-monooxygenase (Luciola lateralis, UniProt Q01158); experiment: Inhibition of firefly luciferase activity; design: species or system Aquatica lateralis
T2 sequence (Q01158 whole entry): B1 chain
Summary of the method: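 Firefly luciferase (32 pM) in glycine-Tris buffer with EDTA and MgSO4, pH 7.8; substrates 50 µM D-luciferin and 90 µM ATP in glycine-Tris/MgSO4/EDTA/0.1% BSA/azide buffer, pH 7.8. Inhibitor tested at 11 concentrations; 30 min dark incubation, room temperature; luminescence counted. Nonspecific activity defined with 100 µM reference inhibitor. IC50 ± SEM from three experiments in duplicate.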

[3] = substrate: O=C(Nc1ccc2ccccc2n1)c1ccccc1; conditions: Aquatica lateralis; 1 uM
[4] = substrate: O=C(Nc1ccc2ccccc2n1)c1ccccc1; conditions: Aquatica lateralis; 0.1 uM
[5] = substrate: O=C(Nc1ccc2ccccc2n1)c1ccccc1; conditions: Aquatica lateralis; 1 uM; remark: listed apart in the source

Molecule | inhibition [1] [%] | IC50 [2] [µM] | other results
O=C(Nc1ccccc1)Nc1ccc(-c2ccccc2)cn1 | 20 |  | 
CN(C)c1ccc(-c2ccc(NC(=O)c3ccccc3)nc2)cc1 | 14 |  | 
O=C(Nc1ccc(-c2ccccc2)cn1)c1ccccc1 |  | 0.069 | 
O=C(Nc1ccc(-c2ccccc2)cn1)c1ccc(Cl)cc1 | 0 |  | 
O=C(Nc1ccccn1)c1ccccc1 | 27 |  | 
c1ccc(CNc2ccc(-c3ccccc3)cn2)cc1 | 20 |  | 
O=C(Nc1cccc(-c2ccccc2)n1)c1ccccc1 | 30 |  | 
Cc1ccc(-c2ccc(NC(=O)c3ccccc3)nc2)cc1 | 51 |  | 
COc1ccc(C(=O)Nc2ccc(C)cn2)c(OC)c1 |  | 0.61 | 
Cc1ccc(C(=O)Nc2ccc(-c3ccccc3)cn2)cc1 | 18 |  | 
O=C(Nc1ccc2ccccc2n1)c1ccccc1 |  | 1.7 | 
O=C(Nc1ccc(-c2ccc(C(F)(F)F)cc2)cn1)c1ccccc1 | 39 |  | 
CC(C)Oc1ccc(-c2ccc(NC(=O)c3ccccc3)nc2)cc1 | 38 |  | 
COc1ccc(C(=O)Nc2ccc(-c3ccccc3)cn2)c(OC)c1 | 26 |  | 
O=C(Nc1ccc(-c2ccc(Cl)cc2)cn1)c1ccccc1 |  | 0.56 | 
O=C(Nc1ccc(-c2ccccc2)cn1)c1ccc(Cl)c(Cl)c1 | 13 |  | 
O=C(Nc1ccc(-c2ccccc2)cn1)Oc1ccccc1 | 0 |  | 
O=C(Nc1ccc(-c2ccccc2)cn1)c1cccc(Cl)c1 |  | 0.16 | 
CC(C)Oc1ccc(C(=O)Nc2ccc(-c3ccccc3)cn2)cc1 | 12 |  | 
Cc1ccc(NC(=O)c2ccccc2)nc1 |  | 6.4 | 
CC(C)(C)c1ccc(-c2ccc(NC(=O)c3ccccc3)nc2)cc1 | 49 |  | 
COc1ccc(C(=O)Nc2ccc(-c3ccccc3)cn2)cc1 | 28 |  | 
CCCC(=O)Nc1ccc(-c2ccccc2)cn1 | 22 |  | 
COc1ccc(-c2ccc(NC(=O)c3ccccc3)nc2)cc1 |  | 0.31 | 
O=C(Nc1ccc(-c2cccc(Cl)c2)cn1)c1ccccc1 | 38 |  | 
CN(C)c1ccc(C(=O)Nc2ccc(-c3ccccc3)cn2)cc1 | 35 |  | 
O=C(Nc1ccc(-c2ccccc2)cn1)C1CCCCC1 |  | 2.4 | 
O=C(Nc1ccc(-c2ccc(Cl)c(Cl)c2)cn1)c1ccccc1 | 4 |  | 
Nc1ccc(C(=O)Nc2ccc(-c3ccccc3)cn2)cc1 |  | 1.2 | 
B1 |  |  | Km [3]: 53 µM; Vmax [3]: 95%; Km [4]: 16 µM; Vmax [4]: 96%; Km [5]: 3.8 µM; Vmax [5]: 56%
